Screens deposited in PubChem BioAssay by Johns Hopkins Ion Channel Center.
Hits are enriched below; roughly 2.9% of the tested compounds scored in any of these assays.
TRPC4 act = activators of mouse TRPC4 channel | AID 2237 | B-score at 10 µM | HEK293 TRPC4beta/mu-opioid, Fluo4 calcium fluorescence; hits give high values | 0.49% of 310,000 active;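 active = B-score above 5 SD of library B-scores, and initial fluorescence ratio not above library mean plus 5 SD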;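 note: positive B-score marks a calcium rise read as TRPC4 activation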
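System: HEK293 cells stably co-expressing mouse TRPC4beta and mu-opioid receptor; Schedule: Fluo4 dye loading 45 min at room temperature, 110 s recording; Detection: Fluo4 fluorescence, kinetic; Evaluation: B-scored integrated calcium fluorescence ratio; Controls: buffer (low) and maximal DAMGO (high).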
TRPC4 potent = allosteric potentiators of mouse TRPC4 channel. 0.42% of 310,000 active. HEK293 TRPC4beta/mu-opioid, DAMGO EC20, Fluo-4 Ca2+ flux; hits give high values. B-score at 10 µM. Q9QUQ5;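 active = B-score of calcium response area above 5 SD of library B-scores, with initial fluorescence ratio within 5 SD of library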
TRPC6 inhibitor = mouse TRPC6 channel inhibition | Q61143 | HEK293-TRPC6, membrane potential dye, ACh-evoked depolarization; hits give low values | B-score at 10 µM | 1.1% of 310,000 active | AID 2553;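 active = B-score under library mean minus 3 SD, initial fluorescence not abnormally high, positive integrated signal ratio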;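 note: B-score derived from integrated fluorescence ratio over the kinetic read; more negative B-score means stronger inhibition of depolarization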
TRPC6 act = activates the mouse TRPC6 cation channel; Q61143; B-score at 10 µM; AID 2550; 0.13% of 310,000 active; HEK293-TRPC6 membrane potential dye fluorescence; hits give high values;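 active = B-score of the integrated fluorescence ratio above library mean plus 3 SD, and starting fluorescence ratio within library mean plus 5 SD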;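 note: higher score means more depolarization so channel activation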
Kir21 inh = blocks the mouse Kir2.1 inward-rectifier potassium channel. P35561. HEK293-Kir2.1, FluxOR thallium flux fluorescence; hits give low values. B-score at 10 µM. 0.85% of 310,000 active. AID 1672;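 active = fluorescence ratio B-score at or below minus 3 SD of library scores, with starting-brightness B-score within 2 SD, cut at about -4.2 in these data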;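 note: channel flux triggered by added potassium and thallium sulfate stimulus; B-score of peak minus minimum fluorescence over baseline after thallium stimulus; more negative B-score means stronger Kir2.1 block with less thallium influx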
Target sequence (P35561 whole entry, looked up): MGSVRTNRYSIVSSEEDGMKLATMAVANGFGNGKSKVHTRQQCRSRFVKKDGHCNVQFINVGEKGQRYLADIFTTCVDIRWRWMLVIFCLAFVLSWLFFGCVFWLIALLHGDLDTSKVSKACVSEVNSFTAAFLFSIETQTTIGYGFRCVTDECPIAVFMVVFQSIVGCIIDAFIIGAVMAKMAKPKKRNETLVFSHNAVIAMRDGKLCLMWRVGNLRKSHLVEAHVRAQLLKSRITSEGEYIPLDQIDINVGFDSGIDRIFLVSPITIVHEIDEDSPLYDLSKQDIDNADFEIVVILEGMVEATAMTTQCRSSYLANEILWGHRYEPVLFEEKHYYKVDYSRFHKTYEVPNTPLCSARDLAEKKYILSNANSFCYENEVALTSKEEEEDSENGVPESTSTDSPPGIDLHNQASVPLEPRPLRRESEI
TRPC4 inh = blocks the mouse TRPC4 cation channel. Q9QUQ5. HEK293 TRPC4beta/mu-opioid, DAMGO-evoked Fluo4 calcium flux; hits give low values. B-score at 10 µM. 0.39% of 300,000 active. AID 2247;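 active = B-score over 3 SD under the library average, no early fluorescence shift, positive overall ratio signal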
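Assay system: HEK293 cells with stable TRPC4beta plus mu-opioid receptor expression; Probe or stimulus: DAMGO in two steps, submaximal then maximal; Dosing: single-point compound dosing; Measured by: Fluo4 calcium-dye fluorescence, kinetic read; Read-out basis: B score from integrated Fluo4 fluorescence ratio.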
TRPC4 spec 2 = mouse TRPC4 off-target activity of TRPC6 inhibitors, second screen; AID 2776; HEK293 TRPC4/MOR, membrane potential dye fluorescence; channel activated by saturating DAMGO dose; 42% of 920 active; shares compounds with TRPC6 inhibitor; inhibition, % at 10 µM;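 active = compounds whose fluorescence signal differed from control wells by over 3 SD, either direction, in both duplicate plates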
TRPC4 spec = selectivity of TRPC6 inhibitors: effect on mouse TRPC4 | shares compounds with TRPC6 inhibitor | AID 2777 | 61% of 920 active | HEK293 TRPC4/mu-opioid, membrane potential fluorescence | activity change, negative = inhibition, % at 10 µM;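 active = rise or fall in signal beyond 3 SD of buffer-only wells in both replicate plates, either sign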;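 note: integrated kinetic ratio of fluorescence range over baseline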
HEK293 MPD ctr 2-1 = second counter-screen for TRPC6 inhibitors: parental HEK293 cells. 31% of 920 active. shares compounds with TRPC6 inhibitor. parental HEK293 membrane potential dye fluorescence; maximal acetylcholine challenge after compound addition. signal change vs control, % at 10 µM;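 active = membrane potential signal moving either way by over 3 SD of the maximum-effect control, in both duplicate plates, meaning non-specific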
HEK293 MPD ctr-1 = counter-screen for TRPC6 inhibitors: effect in parental HEK293 cells. shares compounds with TRPC6 inhibitor. parental HEK293 membrane potential dye fluorescence. membrane potential signal change, % at 10 µM. 60% of 920 active;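 active = membrane potential signal shifting up or down by more than 3 SD of buffer-only wells, on both duplicate plates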
HEK293 MPD ctr-2 = parental HEK293 nonspecific activity of TRPC6 modulators | shares compounds with TRPC6 inhibitor | membrane potential dye fluorescence | membrane potential signal change, % at 10 µM | 51% of 2,400 active | AID 488924;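 active = membrane potential signal moves up or down beyond 5 SD from buffer-only wells, on both duplicate plates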
HEK293 MPD ctr 2-2 = parental HEK293 nonspecific activity of TRPC6 modulators, second screen; shares compounds with TRPC6 inhibitor; membrane potential dye fluorescence; after compound, maximal acetylcholine stimulation; inhibition, % at 10 µM; 14% of 2,400 active; AID 488926;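 active = membrane potential signal drops by more than 5 SD from the mean control signal, in both duplicate plates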
TRPC4/MOR mod = mouse TRPC4 off-target activity of TRPC6 modulators; percent change from control (negative = decrease, positive = increase), % at 10 µM; HEK293 TRPC4/mu-opioid, membrane potential fluorescence; shares compounds with TRPC6 inhibitor; AID 488927; 69% of 2,400 active;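 active = membrane potential signal moved up or down beyond 5 SD of buffer control wells, in both duplicate plates, actives on both sides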
TRPC4/MOR inh 2 = second selectivity test of TRPC6 modulators against mouse TRPC4; shares compounds with TRPC6 inhibitor; HEK293 TRPC4/mu-opioid, membrane potential dye fluorescence; stimulated with maximal-effect DAMGO; inhibition, % at 10 µM; 55% of 2,400 active;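 active = drop in membrane potential signal beyond 5 SD of the control wells in both duplicate plates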;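 note: TRPC4 counter screen for TRPC6 hits run under conditions tuned for TRPC6 not TRPC4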
TRPC6 inh conf = mouse TRPC6 inhibitor confirmation. shares compounds with TRPC6 inhibitor. 43% of 3,300 active. inhibition, % at 10 µM. AID 488960. HEK293-TRPC6, membrane potential dye, ACh-evoked depolarization;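 active = fluorescence ratio falls more than 5 SD below the full-stimulation control mean, in both duplicate runs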;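 note: integrated fluorescence ratio of peak minus minimum over baseline after agonist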
TRPC6 act conf = confirmation of mouse TRPC6 activators; shares compounds with TRPC6 inhibitor; HEK293-TRPC6 membrane potential dye fluorescence, FDSS; activation, % at 10 µM; 11% of 2,800 active; AID 488961;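 active = ratio signal rise beyond 5 SD above unstimulated control wells' mean, seen in both duplicate runs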
Of the large screens only hits and unclear results are named; the others gave an inactive call (follow-up assays come after a bar, where shown).

O=C(NCc1cccnc1)/C(=C/c1ccc(Cl)cc1)NC(=O)c1ccccc1	TRPC6 inhibitor -5.62 | HEK293 MPD ctr-2 inactive | HEK293 MPD ctr 2-2 inactive | TRPC4/MOR mod inactive | TRPC4/MOR inh 2 inactive | TRPC6 inh conf inactive | TRPC6 act conf inactive
CC(C)Cc1ccc(C(=O)Nc2ccc(Cc3ccncc3)cc2)o1	none
COC(=O)C1CCN(C2=C(NS(=O)(=O)c3ccc(Cl)cc3)C(=O)c3ccccc3C2=O)CC1	TRPC6 inhibitor -6.9 | TRPC4 spec 2 80% | TRPC4 spec -18% | HEK293 MPD ctr 2-1 inactive | HEK293 MPD ctr-1 -250% | TRPC6 inh conf inactive | TRPC6 act conf inactive
Cc1ccc(OCCCCCCN2CCNCC2)c(Br)c1	TRPC6 inhibitor -9.03, Kir21 inh -5.63 | TRPC4 spec 2 51.5% | TRPC4 spec 1.3% | HEK293 MPD ctr 2-1 inactive | HEK293 MPD ctr-1 6.4% | TRPC6 inh conf 69.9% | TRPC6 act conf inactive
COCCNC(=S)N1CCCN(c2nc3cc(C)ccc3cc2C#N)CC1	TRPC6 act 12 | HEK293 MPD ctr-2 inactive | HEK293 MPD ctr 2-2 inactive | TRPC4/MOR mod inactive | TRPC4/MOR inh 2 34% | TRPC6 act conf 136%
N#Cc1nc(Cc2cccc3ccccc23)oc1NCCCn1ccnc1	none
C=C[C@H]1CN2CC[C@H]1C[C@H]2[C@H](O)c1ccnc2ccc(OC)cc12	none
Cc1cccc(NS(=O)(=O)c2cccc(C(=O)NCC3(N4CCCCC4)CCCCC3)c2)c1	TRPC6 inhibitor -5 | HEK293 MPD ctr-2 inactive | HEK293 MPD ctr 2-2 inactive | TRPC4/MOR mod inactive | TRPC4/MOR inh 2 72% | TRPC6 inh conf 52%
O=C(Cc1ccccc1)NC1CCN(Cc2ccccc2)CC1	none
COCCCNC(=O)CN(CCc1ccccc1)S(=O)(=O)c1ccc(C)cc1	none
CSCCC(NC(=O)c1cccc(C)c1)C(=O)Nc1sccc1C(N)=O (stereo not drawn)	none
COc1ccc(-c2nc(CN3CCN(C(=O)c4ccco4)CC3)c(C)o2)cc1OC	none
Cc1cc(=O)oc2cc(OCC(=O)NC3CCCCC3)ccc12	none
COc1cccc(CNC(=O)Cn2ncn3cccc3c2=O)c1OC	none
O=C(COC(=O)c1cc[n+]([O-])cc1)Nc1ccc(Cl)cc1[N+](=O)[O-]	TRPC6 inhibitor -6 | HEK293 MPD ctr-2 -168% | HEK293 MPD ctr 2-2 inactive | TRPC4/MOR mod -36% | TRPC4/MOR inh 2 inactive | TRPC6 inh conf inactive | TRPC6 act conf inactive
O=C(O)C1CC(c2ccccc2)=Nc2ccccc2S1 (stereo not drawn)	TRPC6 inhibitor -5.35 | HEK293 MPD ctr-2 136.5% | HEK293 MPD ctr 2-2 inactive | TRPC4/MOR mod 28.0% | TRPC4/MOR inh 2 inactive | TRPC6 inh conf inactive
O=C(CSc1nc2c(c(=O)n1-c1ccc(Br)cc1)SCC2)NCC1CCCO1 (stereo not drawn)	TRPC6 inhibitor -5.01 | HEK293 MPD ctr-2 108.5% | HEK293 MPD ctr 2-2 inactive | TRPC4/MOR mod 25.0% | TRPC4/MOR inh 2 32.0% | TRPC6 inh conf 51.0%
Cc1cccc(NS(=O)(=O)c2cc(C(=O)N3CCN(C)CC3)ccc2C)c1	none
Cc1cccc(S(=O)(=O)NC(Cc2c[nH]c3ccccc23)C(=O)O)c1 (stereo not drawn)	none
O=C(NCCCN1CCOCC1)C1COc2ccccc2O1 (stereo not drawn)	none
CCOc1ncccc1C(=O)NCc1ccccc1Cl	none (no result: TRPC4 inh)
C=CCc1ccccc1OCC(O)CN1CCN(c2ccc(OC)cc2)CC1 (stereo not drawn)	TRPC6 inhibitor -5.3 | HEK293 MPD ctr-2 inactive | HEK293 MPD ctr 2-2 inactive | TRPC4/MOR mod inactive | TRPC4/MOR inh 2 54% | TRPC6 inh conf 60% | TRPC6 act conf inactive
COc1cc(CNC(C)(C)C)cc(Br)c1OCc1cccs1	none
NCc1cc2c3c(c1)CCCN3CCC2	TRPC6 inhibitor -5.73 | HEK293 MPD ctr-2 inactive | HEK293 MPD ctr 2-2 inactive | TRPC4/MOR mod inactive | TRPC4/MOR inh 2 inactive | TRPC6 inh conf inactive | TRPC6 act conf inactive
Cc1noc(C)c1S(=O)(=O)N1CCC(C(=O)NCCN2CCC(C)CC2)CC1	none
O=C(c1ccco1)N1CCN(Cc2cccc([N+](=O)[O-])c2)CC1	none
COc1ccccc1/C=C/C=C1N=C(/C=C/c2ccc(Cl)cc2)OC/1=O	TRPC6 inhibitor -5.9 | HEK293 MPD ctr-2 554% | HEK293 MPD ctr 2-2 inactive | TRPC4/MOR mod 32% | TRPC4/MOR inh 2 inactive | TRPC6 inh conf inactive
COC(=O)c1sccc1NC(=O)c1ccccc1F	TRPC6 inhibitor -6.29 | HEK293 MPD ctr-2 inactive | HEK293 MPD ctr 2-2 inactive | TRPC4/MOR mod inactive | TRPC4/MOR inh 2 inactive | TRPC6 inh conf inactive | TRPC6 act conf inactive
Cc1nccn1CC(=O)N/N=C/c1cccs1	none
O=C1N/C(=C/c2ccc(N3CCOCC3)o2)C(=O)N1c1cccc(Cl)c1	TRPC6 act 19 | HEK293 MPD ctr-2 119.5% | HEK293 MPD ctr 2-2 inactive | TRPC4/MOR mod 33.5% | TRPC4/MOR inh 2 inactive | TRPC6 inh conf inactive | TRPC6 act conf inactive
